Measurements: ChEMBL document CHEMBL1759925, “Rapidly photoactivatable ATP probes for specific labeling of tropomyosin within the actomyosin protein complex” (Bioorg Med Chem Lett, 2011)
Activity calls are given as the source filed them. The rule behind the calls is not given here.

Tests used:
Gallus gallus [1] = species on record: Gallus gallus; assay: Binding affinity to chicken skeletal muscle tropomyosin within actomyosin protein complex at 125 uM after 1 hr followed by 10 mins irradiation with UVA by chemiluminescent assay using avidin-horseradish peroxidase conjugate; format: tissue-based; settings: Muscle tissue
Procedure, shortened: (§1)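 Actomyosin (3.9 µg) was incubated for 1 h with photoaffinity ATP probe in 30 mM Tris–HCl (pH 7.2), 5 mM MgCl₂ and 1 mM EGTA, then irradiated with 360 nm light. Photoproducts were resolved on 10% SDS–PAGE, transferred to PVDF, and labeled proteins visualized by chemiluminescence using avidin-HRP conjugate.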

Gallus gallus [2] = species on record: Gallus gallus; assay: Binding affinity to chicken skeletal muscle tropomyosin within actomyosin protein complex at 125 uM after 1 hr followed by 10 mins irradiation with UVA by SDS-PAGE analysis using coomassie brilliant blue staining; format: tissue-based; settings: Muscle tissue
Gallus gallus [3] = species on record: Gallus gallus; assay: Binding affinity to chicken skeletal muscle tropomyosin within actomyosin protein complex at 125 uM after 1 hr followed by 10 mins irradiation with UVA by chemiluminescent assay using avidin-horseradish peroxidase conjugate in presence of 1 mM of calcium chloride
Procedure, shortened: (§2)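 Actomyosin (3.9 µg) was incubated with photoaffinity ATP probe for 1 h in 30 mM Tris–HCl (pH 7.2), 5 mM MgCl₂ and 1 mM CaCl₂, with no EGTA. Samples were then irradiated at 360 nm, separated by 10% SDS–PAGE and blotted to PVDF. Labeled bands were detected by chemiluminescence with avidin-HRP conjugate.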

Gallus gallus [4] = species on record: Gallus gallus; assay: Binding affinity to chicken skeletal muscle actomyosin at 125 uM after 1 hr followed by 10 mins irradiation with UVA by chemiluminescent method using avidin-horseradish peroxidase conjugate in presence of 1 mM of calcium chloride; procedure, shortened: as §2
Gallus gallus [5] = species on record: Gallus gallus; assay: Binding affinity to chicken skeletal muscle actin within actomyosin protein complex at 125 uM after 1 hr followed by 10 mins irradiation with UVA by chemiluminescent method using avidin-horseradish peroxidase conjugate in presence of 1 mM of calcium chloride; procedure, shortened: as §2
Gallus gallus [6] = species on record: Gallus gallus; assay: Binding affinity to chicken skeletal muscle myosin within actomyosin protein complex at 125 uM after 1 hr followed by 10 mins irradiation with UVA by chemiluminescent method using avidin-horseradish peroxidase conjugate in presence of 1 mM of calcium chloride; procedure, shortened: as §2
Gallus gallus [7] = species on record: Gallus gallus; assay: Binding affinity to chicken skeletal muscle tropomyosin within actomyosin protein complex at 125 uM after 1 hr followed by 10 mins irradiation with UVA by Western blot analysis; format: tissue-based; settings: Muscle tissue; procedure, shortened: as §1

| Activity (Gallus gallus [1]) | Activity (Gallus gallus [2]) | Activity (Gallus gallus [3]) | Activity (Gallus gallus [4]) | Activity (Gallus gallus [5]) | Activity (Gallus gallus [6]) | SMILES | Activity (Gallus gallus [7]) |
| --- | --- | --- | --- | --- | --- | --- | --- |
| Active | Active | – | – | – | – | Nc1ncnc2c1ncn2[C@@H]1O[C@H](COP(=O)(O)OP(=O)(O)OP(=O)(O)NCc2ccc(C3(C(F)(F)F)N=N3)cc2OCCOCCOCCNC(=O)CCCC[C@@H]2SC[C@@H]3NC(=O)N[C@@H]32)[C@@H](O)[C@H]1O | – |
| Active | Active | Active | Active | Active | Active | Nc1ncnc2c1ncn2[C@@H]1O[C@H](COP(=O)(O)OP(=O)(O)OP(=O)(O)NCc2ccc(C3(C(F)(F)F)N=N3)cc2)[C@@H](O)[C@H]1O | Active |
